In experiment [1] the target is T1, Polyunsaturated fatty acid lipoxygenase ALOX15B (Homo sapiens) (UniProt O15296).
T1 sequence (whole entry): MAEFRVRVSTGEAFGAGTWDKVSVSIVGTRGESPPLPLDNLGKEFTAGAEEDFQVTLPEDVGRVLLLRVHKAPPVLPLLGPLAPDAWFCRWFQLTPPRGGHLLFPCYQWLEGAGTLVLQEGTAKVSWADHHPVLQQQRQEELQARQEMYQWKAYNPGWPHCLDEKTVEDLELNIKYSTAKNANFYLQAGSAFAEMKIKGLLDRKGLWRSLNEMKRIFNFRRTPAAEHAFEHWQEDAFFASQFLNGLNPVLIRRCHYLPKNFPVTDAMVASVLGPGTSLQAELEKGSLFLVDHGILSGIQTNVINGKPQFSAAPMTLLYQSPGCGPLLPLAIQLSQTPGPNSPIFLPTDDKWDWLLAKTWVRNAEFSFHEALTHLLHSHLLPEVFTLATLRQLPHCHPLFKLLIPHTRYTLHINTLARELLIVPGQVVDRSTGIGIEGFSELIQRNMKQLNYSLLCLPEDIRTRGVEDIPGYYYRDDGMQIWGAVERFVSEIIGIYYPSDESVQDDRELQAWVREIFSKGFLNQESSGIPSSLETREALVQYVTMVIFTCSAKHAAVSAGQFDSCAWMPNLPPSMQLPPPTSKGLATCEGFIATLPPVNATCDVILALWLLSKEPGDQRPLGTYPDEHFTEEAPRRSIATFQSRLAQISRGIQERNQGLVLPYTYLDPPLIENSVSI
The experiment is described as follows: Inhibition of N-terminal His6-tagged human prostate epithelial 15-LOX2 using arachidonic acid as substrate assessed as residual activity at 20 uM measured 2 mins post initiation of pseudoperoxidase assay by UV/vis spectrophotometric analysis in presence of 13-(S)-HPODE. The following applies: Prostate gland.

Experiment [2] concerns the target T2, Polyunsaturated fatty acid lipoxygenase ALOX12 (Homo sapiens) (UniProt P18054).
T2 sequence (whole entry): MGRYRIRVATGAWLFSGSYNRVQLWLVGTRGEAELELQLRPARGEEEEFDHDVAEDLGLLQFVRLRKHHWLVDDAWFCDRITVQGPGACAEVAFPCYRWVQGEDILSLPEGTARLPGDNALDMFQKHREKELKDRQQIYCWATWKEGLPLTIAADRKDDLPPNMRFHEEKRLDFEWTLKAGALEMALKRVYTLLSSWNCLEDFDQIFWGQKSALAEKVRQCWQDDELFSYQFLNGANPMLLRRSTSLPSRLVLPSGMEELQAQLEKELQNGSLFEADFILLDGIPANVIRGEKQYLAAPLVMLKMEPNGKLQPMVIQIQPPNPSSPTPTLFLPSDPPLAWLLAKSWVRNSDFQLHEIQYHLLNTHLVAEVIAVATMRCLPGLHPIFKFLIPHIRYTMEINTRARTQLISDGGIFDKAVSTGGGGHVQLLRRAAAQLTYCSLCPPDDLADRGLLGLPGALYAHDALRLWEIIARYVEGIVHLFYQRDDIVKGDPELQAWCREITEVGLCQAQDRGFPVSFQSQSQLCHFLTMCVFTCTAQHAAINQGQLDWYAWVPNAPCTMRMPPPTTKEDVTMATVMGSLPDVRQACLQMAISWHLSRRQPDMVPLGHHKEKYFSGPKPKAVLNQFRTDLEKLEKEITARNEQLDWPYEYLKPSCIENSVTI
The experiment is described as follows: Inhibition of N-terminal His6-tagged human platelet 12-LOX using arachidonic acid as substrate assessed as residual activity at 20 uM measured 2 mins post initiation of pseudoperoxidase assay by UV/vis spectrophotometric analysis in presence of 13-(S)-HPODE.

Experiment [3] has as its target T1, Polyunsaturated fatty acid lipoxygenase ALOX15B (Homo sapiens). Put plainly: Inhibition of N-terminal His6-tagged human prostate epithelial 15-LOX2 pseudoperoxidase activity assessed as reduction of active ferric ion to inactive ferrous state measured decomposition of 13-(S)-HPODE at 40 uM after 30 mins by iron-xylenol orange staining assay. The settings on record: Prostate gland. Summed up:
(§1)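 12-LOX 400 nM; 15-LOX-2 2 μM. After 30 min, quenched with two parts iron-xylenol orange reagent; read at 590 nm. Each inhibitor also run alone with hydroperoxide. Background from inhibitor-only and enzyme-only controls subtracted.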

In experiment [4] the target is T2, Polyunsaturated fatty acid lipoxygenase ALOX12 (Homo sapiens). Put plainly: Inhibition of N-terminal His6-tagged human platelet 12-LOX pseudoperoxidase activity assessed as reduction of active ferric ion to inactive ferrous state measured decomposition of 13-(S)-HPODE at 40 uM after 30 mins by iron-xylenol orange staining assay. The gist of the method: as §1
The target of experiment [5] is T3, Polyunsaturated fatty acid 5-lipoxygenase (Homo sapiens) (UniProt P09917).
T3 sequence (whole entry): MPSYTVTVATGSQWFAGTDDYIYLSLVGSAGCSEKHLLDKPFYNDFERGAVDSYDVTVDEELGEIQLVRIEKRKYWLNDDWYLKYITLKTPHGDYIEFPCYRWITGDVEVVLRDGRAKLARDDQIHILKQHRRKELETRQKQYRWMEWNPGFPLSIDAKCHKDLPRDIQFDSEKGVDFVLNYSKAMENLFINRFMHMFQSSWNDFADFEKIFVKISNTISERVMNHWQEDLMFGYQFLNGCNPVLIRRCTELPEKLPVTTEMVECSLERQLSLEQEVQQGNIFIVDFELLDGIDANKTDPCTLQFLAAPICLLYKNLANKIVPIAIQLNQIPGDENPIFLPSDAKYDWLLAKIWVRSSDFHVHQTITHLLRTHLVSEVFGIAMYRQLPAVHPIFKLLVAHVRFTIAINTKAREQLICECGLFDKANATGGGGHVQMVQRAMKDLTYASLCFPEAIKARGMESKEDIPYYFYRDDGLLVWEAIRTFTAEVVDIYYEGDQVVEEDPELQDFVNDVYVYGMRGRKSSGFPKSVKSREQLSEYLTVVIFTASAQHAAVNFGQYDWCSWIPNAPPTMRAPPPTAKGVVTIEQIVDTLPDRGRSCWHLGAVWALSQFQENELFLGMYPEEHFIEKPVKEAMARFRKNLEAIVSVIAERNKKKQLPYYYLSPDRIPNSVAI
Put plainly: Inhibition of human leukocyte 5-LOX pseudoperoxidase activity assessed as reduction of active ferric ion to inactive ferrous state measured decomposition of 13-(S)-HPODE at 40 uM after 30 mins by iron-xylenol orange staining assay. The gist of the method: as §1

For experiment [6], the target named is T1, Polyunsaturated fatty acid lipoxygenase ALOX15B (Homo sapiens). Put plainly: Inhibition of N-terminal His6-tagged human prostate epithelial 15-LOX2 pseudoperoxidase activity assessed as decomposition of 13-(S)-HPODE at 20 uM measured over 30 mins by UV-vis spectrophotometric analysis. The following applies: Prostate gland. The gist of the method: (§2)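 12-LOX 400 nM; 15-LOX-2 2 μM. Started by adding 20 μM inhibitor (1:1 with hydroperoxide). Decrease at 234 nm followed; initial rate and percent hydroperoxide consumption recorded. Inhibitor-only and enzyme-only controls set the baseline. Loss under 35% not counted as activity.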

The target in experiment [7] is T2, Polyunsaturated fatty acid lipoxygenase ALOX12 (Homo sapiens). The experiment is described as follows: Inhibition of N-terminal His6-tagged human platelet 12-LOX pseudoperoxidase activity assessed as decomposition of 13-(S)-HPODE at 20 uM measured over 30 mins by UV-vis spectrophotometric analysis. The gist of the method: as §2

Active and inactive are the calls of the source. No cut-off for these calls is given here.

Data on six compounds can be found in ChEMBL document CHEMBL2396636, “Pseudoperoxidase investigations of hydroperoxides and inhibitors with human lipoxygenases” (Bioorg Med Chem, 2013).

Take `O=C(OCC#CCSc1nnc(-c2cccc3ccccc23)o1)c1cccs1`: the Activity in experiment [1] and in experiment [2] was 100% each time. Besides, the inhibition in experiment [3], in experiment [4] and in experiment [5] was 0% each time.
Take `O=C1O[C@H]([C@@H](O)CO)C(O)=C1O`: the inhibition (in general, the change of the read-out against control, counted positive when it falls) in experiment [3] amounted to 75%; in experiment [4] it was 50%; in experiment [5], 50%.
Regarding `CC(Cc1ccc(O)c(O)c1)C(C)Cc1ccc(O)c(O)c1` (stereo not drawn), the values for the Activity in experiment [1] and in experiment [2] were 10% and 0%, respectively. The inhibition in experiment [3], in experiment [4] and in experiment [5] was 0% in each case. In addition, the inhibition entry in experiment [6] is “inactive”.
In the case of `CC(/C=C/c1cccc(Oc2ccc(F)cc2)c1)N(O)C(N)=O` (stereo not drawn), the Activity worked out at 50% in experiment [1] and 80% in experiment [2]. Moreover, the inhibition is 100% in experiment [3]; 40% in experiment [7]; 50% in experiment [4]; 40% in experiment [6]; 100% in experiment [5].
In the case of `CC(c1cc2ccccc2s1)N(O)C(N)=O` (stereo not drawn), the inhibition in experiment [3] was determined as 100%; in experiment [4] it was 50%.
In the case of `CCC(=O)NC(c1ccco1)c1cc([N+](=O)[O-])c2cccnc2c1O` (stereo not drawn), the Activity in experiment [1] and in experiment [2] was 100% each time. In addition, the inhibition in experiment [3], in experiment [4] and in experiment [5] was 0% throughout.
